Reference: PMC8359806 (Science translational medicine, 2020)

Legend:
lipoprotein lipase (LPL) = assay: Ex vivo TG lipolysis; assay type: biochemical; conditions: human apoC-II-deficient plasma (TG=1711 mg/dL) with added LPL
Outline: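 Human apoC-II-deficient plasma (TG=1711 mg/dL) was spiked with LPL plus test compound at the indicated concentrations or at 10 μM. LPL activity was read as NEFA generation, measured enzymatically. Results are the mean of triplicates ± S.D. (two-way ANOVA, Bonferroni post-test), or N=8 at 10 μM (Mann-Whitney).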

apoC-III = apoC-III (Homo sapiens, UniProt P02656); assay type: biochemical; conditions: 33 μM apoC-III added to pooled human HTG plasma (TG=360 mg/dL) with LPL
Chain of apoC-III (P02656 21-99): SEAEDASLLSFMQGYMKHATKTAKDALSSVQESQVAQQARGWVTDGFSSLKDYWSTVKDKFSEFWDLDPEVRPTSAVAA
Outline: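 Pooled human HTG plasma (TG=360 mg/dL) was incubated with LPL and test compound at 0–100 μM (0–0.47 mg/mL), with or without 33 μM apoC-III. Reference conditions were LPL alone and LPL with apoC-III. Lipolysis was read as NEFA generation, measured enzymatically. Results are the mean of triplicates ± S.D. (two-way ANOVA, Bonferroni post-test).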

stimulation of ex vivo lipolysis (lipoprotein lipase (LPL)) | inhibition of ex vivo lipolysis of TG (apoC-III) | Substance
only partial activity | – | TYLPAVDEKLRDLYSKSTAAMSTYTGIFTDQVLSVLKGEE [RCH2]
– | approximately 40% | apoC-III: apolipoprotein C-III, inhibits LPL
